CCR6 antag: antagonists of human CCR6 receptor | P51684 | CHO-K1 CCR6 PathHunter beta-arrestin, luminescence, CCL20-stimulated | inhibition, % at 20 µM | 0.49% of 340,000 active;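 active = compounds whose inhibition of the agonist-driven luminescence signal at 20 µM reaches about 50%, limit read from the data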;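 also: cells stimulated with CCL20 at 14 nM final; plate controls were DMSO with CCL20 for no effect and DMSO without agonist for full effect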
Target sequence (P51684 whole entry, looked up): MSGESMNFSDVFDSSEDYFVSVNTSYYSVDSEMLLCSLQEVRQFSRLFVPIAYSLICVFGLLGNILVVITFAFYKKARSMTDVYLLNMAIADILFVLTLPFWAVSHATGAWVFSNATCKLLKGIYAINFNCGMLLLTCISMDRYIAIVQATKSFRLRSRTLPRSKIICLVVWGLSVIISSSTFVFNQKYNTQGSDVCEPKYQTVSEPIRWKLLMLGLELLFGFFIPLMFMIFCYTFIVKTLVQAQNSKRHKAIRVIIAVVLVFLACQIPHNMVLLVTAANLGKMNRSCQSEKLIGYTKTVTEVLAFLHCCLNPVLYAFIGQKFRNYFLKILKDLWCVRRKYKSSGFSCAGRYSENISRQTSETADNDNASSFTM
APOBEC3A inh: human APOBEC3A DNA deaminase inhibition; inhibition, % at 20 µM; 0.41% of 330,000 active; recombinant A3A, FAM/TAMRA ssDNA deamination fluorescence; AID 493011; P31941;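 active = at least 40% inhibition at 20 µM here, with at most 30% in a related deaminase screen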;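 also: plate controls were A3A with DMSO for no effect and wells lacking A3A enzyme for full effect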
Target sequence (P31941 whole entry, looked up): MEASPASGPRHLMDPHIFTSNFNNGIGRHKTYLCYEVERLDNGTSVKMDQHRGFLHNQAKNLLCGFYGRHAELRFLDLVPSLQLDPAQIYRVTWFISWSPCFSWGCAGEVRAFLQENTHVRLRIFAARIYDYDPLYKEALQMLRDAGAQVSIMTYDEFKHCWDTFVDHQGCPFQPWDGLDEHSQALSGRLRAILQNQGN
APJ antag: APJ receptor antagonism; P35414; CHO-K1 APJ beta-arrestin complementation, luminescence; inhibition, % at 20 µM; 0.32% of 330,000 active; AID 2521;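 active = inhibition above about 40% at 20 µM, limit read from the data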;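 also: cells challenged with 10 nM apelin-13 agonist together with compound; plate controls were apelin-13 plus DMSO wells for no effect and DMSO wells lacking apelin-13 for full effect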
CXCR6 block: CXCR6 (human) receptor inhibition; 0.36% of 360,000 active; AID 602244; inhibition, % at 20 µM; CHO-K1 PathHunter CXCR6 beta-arrestin, luminescence; in the data active = inhibition above about 34%, passing the limit was not always enough;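 also: antagonist mode with CXCL16 agonist at 10 nM final; 0% = 10 nM CXCL16 with DMSO and 100% = unstimulated wells without agonist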
A3G deaminase: blocks human APOBEC3G single-stranded DNA deamination | 0.28% of 330,000 active | Q9HC16 | recombinant A3G, ssDNA deamination FAM/TAMRA fluorescence | inhibition, % at 20 µM;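 active = inhibition of at least 40% at 20 µM, with no more than 30% in the related APOBEC3A deaminase screen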;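 also: plate controls were DMSO wells with A3G for no effect and wells lacking A3G enzyme for full effect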
APJ agonist: APJ receptor agonism; P35414; CHO-K1 APJ PathHunter beta-arrestin, luminescence; 0% DMSO wells, 100% apelin; activation, % at 20 µM; 0.11% of 330,000 active; AID 2520;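 active = activation more than six SD over the plate average, tested at 20 µM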;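 also: 0% = DMSO alone and 100% = apelin-13 at 10 nM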
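Assay system: engineered CHO-K1 APJ arrestin reporter cells; Amount: 1000 CHO-K1 reporter cells seeded per well; Dosing: one dose, 20 µM compound, 1% DMSO; Times: compound stimulation 90 min at 25 °C, detection 60 min; Measured by: luminescent beta-gal fragment complementation, chemiluminescent substrate; Read-out: APJ–arrestin association signal; Controls: DMSO vs Apelin-13 10 nM.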
APOBEC3G confirm: confirmation of human APOBEC3G DNA deaminase inhibitors. 72% of 890 active. inhibition, % at 20 µM. recombinant A3G ssDNA deaminase, UDG/FAM-TAMRA fluorescence. shares compounds with A3G deaminase. AID 493152;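 active = inhibition reaching a set limit in any replicate at 20 µM, the limit being 80% of the first screen's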
UDG A3G counter: inhibits E. coli UDG, flagging false APOBEC3G inhibitors; UDG counterscreen, FAM/TAMRA oligo fluorescence; inhibition, % at 20 µM; 710 tested, under 10 active; shares compounds with A3G deaminase; AID 504715;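 active = compounds giving 40% or more inhibition at 20 µM in any one of the three replicates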;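 also: plate controls were DMSO wells with UDG and oligo for no effect and DMSO wells lacking both for full effect; inhibitors lower the FAM signal released by uracil excision and alkaline cleavage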
CXCR6 confirm: confirmation of human CXCR6 receptor antagonists; shares compounds with CXCR6 block; 65% of 700 active; inhibition, % at 20 µM; CHO-K1 CXCR6 PathHunter beta-arrestin, luminescence; AID 602409;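 active = mean inhibition over four retests above 40%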;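 also: receptor stimulated with 10 nM CXCL16 agonist; beta-galactosidase fragment complementation upon beta-arrestin recruitment to receptor; plate controls were CXCL16 plus DMSO for no effect and DMSO without CXCL16 for full effect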
The depositor's hits bear a star; . = no result shown; + = active, no number. The list is not random: actives were taken first. Their share in the collection is about 1.4%.

SMILES	CCR6 antag	APOBEC3A inh	APJ antag	CXCR6 block	A3G deaminase	APJ agonist	APOBEC3G confirm	UDG A3G counter	CXCR6 confirm
O=C(Nc1ccccc1Oc1ccccc1)[C@@H]1O[C@H](CO)[C@H](O)[C@H](O)[C@H]1O	.	.	.	57*	.	.	.	.	71*
O=c1c2ccccc2sn1-c1ccccc1	76*	-1	-12	86*	87*	2	91*	-4	16
O=c1c2c([N+](=O)[O-])cc([N+](=O)[O-])cc2sn1Cc1ccccc1	97*	0	9	45*	70*	2	76*	-1	16
CCOC(=O)/C=C/C(=O)Nc1cccc([N+](=O)[O-])c1	.	4	7	85*	40*	-2	64*	4	.
CC(C(Sc1ccccc1N)c1ccccc1)[N+](=O)[O-] (stereo unspecified)	48	1	16	30*	65*	0	26*	-2	28
O=C(c1ccc(-n2nc(C(F)(F)F)c3c2CCCC3)cc1)N1CCOCC1	18	-3	-2	47*	-6	-2	.	.	-14
CC(C)(CS(=O)(=O)[O-])NC(=O)CC[N+](C)(C)CCO	15	9	-13	-13	88*	-3	94*	.	.
CCn1cc(CNC(=O)C2CCC(=O)N(Cc3ccc(Cl)cc3)C2)cn1 (stereo unspecified)	-4	-9	-39	9	-3	-3	.	.	.
CC[N+]1(C)CCC(O)(/C=C/c2ccccc2)C(C(=O)/C=C/c2ccccc2)C1 (stereo unspecified)	63*	.	.	40*	.	.	.	.	68*
CCc1ccc(NC(=O)Cn2cnc3c(=O)n(C)c(=O)n(C)c32)cc1	8	69	-6	5	34	-7	.	.	.
COc1ccc(Nc2ncccc2C(=O)O)cc1	-35	2	-1	70*	0	1	.	.	17
CN(Cc1ccc2ccccc2c1)C(=O)c1ccc(C(F)(F)F)cc1	21	-4	14	2	-6	-2	.	.	.
CN(CC(=O)Nc1ccc(F)cc1)C(=O)CN1C(=O)NC2(CCCCC2)C1=O	10	-1	-8	1	-5	-2	.	.	.
O=C(Nc1cccc(N2C(=O)C=CC2=O)c1)c1cccs1	.	24	-7	77*	55*	-2	58*	.	19
O=C(/C=C/[C@H]1O[C@@H](n2ccc(=O)[nH]c2=O)[C@H](O)[C@@H]1O)NCc1ccc2c(c1)OCO2	.	.	.	-4	.	.	.	.	.
COc1ccccc1NS(=O)(=O)c1cc(NC(=O)c2cccs2)ccc1N1CCCCC1	10	0	-17	-1	-7	-1	.	.	.
CCOc1ccc(NCc2cc3c(C(C)(C)C)nn(-c4ccccc4)c3[nH]c2=O)cc1	23	-5	18	48*	-9	-4	.	.	25
Cc1[nH]n(-c2ccccc2)c(=S)c1C=NCCCN=Cc1c(C)[nH]n(-c2ccccc2)c1=S	74*	5	-29	54*	62*	0	54*	-3	74*
Nc1nccc(/C=C/c2c(F)cccc2Cl)n1	9	-2	14	-11	-2	-4	.	.	.
CC(C)c1ccc(NNC(=O)C2CCC2)cc1	13	4	-12	5	50*	-1	17	.	.
NC(=O)CSc1ccc(Br)cc1	-12	-2	4	2	-2	1	.	.	.
O=C(NC(=S)NNC(=O)c1ccccc1O)c1cccs1	17	-5	9	12	-8	-4	.	.	.
O=c1c2ccccc2n2c(=S)[nH]nc2n1-c1ccccc1	12	-6	-6	6	58*	-3	69*	-2	.
Cc1ccc(C)c(C(=O)CSc2nnnn2C(C)C)c1	15	-3	14	-1	-2	-9	.	.	.
O=C(Cc1ccc(Cl)cc1Cl)Nc1cccc(S(=O)(=O)Nc2ccccc2F)c1	16	8	12	-4	56*	-2	74*	0	.
SMILES	CCR6 antag	APOBEC3A inh	APJ antag	CXCR6 block	A3G deaminase	APJ agonist	APOBEC3G confirm	UDG A3G counter	CXCR6 confirm
CC(=O)N/C(=C/c1ccccc1)C(=O)NC(Cc1ccccc1)C(=O)O (stereo unspecified)	-1	2	3	-11	43*	-1	0	.	.
CCCCSc1nnc(-c2ccc(NC(=O)CCc3ccccc3)cc2)n1C	6	0	10	-3	-2	-3	.	.	.
COc1ccccc1NS(=O)(=O)c1cc(NC(=O)c2sccc2C)ccc1N1CCCC1	0	-1	2	3	42*	-2	+	-3	.
CCOc1ncccc1C(=O)Nc1cc(S(=O)(=O)N2CCCCCC2)ccc1OC	10	-1	6	-3	-5	-3	.	.	.
COc1cc(N)c(C(=O)c2nccc3cc(OC)c(OC)cc23)cc1OC	1	-8	-9	8	9	0	.	.	.
CCCCCCn1c(=O)c(-c2ccccc2)c(O)c2ccccc21	7	-5	5	2	-6	-3	.	.	.
O=[N+]([O-])c1cccc(S(=O)(=O)Nc2ccc3cn[nH]c3c2)c1	4	-1	-5	-30	-7	1	.	.	.
CCOc1ccc(NC(=O)Cn2sc3nc(C)cc(C)c3c2=O)cc1	29	-1	-30	38*	80*	0	49*	-3	35
S=c1[nH]nc(-c2cccs2)n1C1CCCCC1	2	-8	14	-5	45*	-3	83*	-3	.
CN(CC(=O)Nc1ccc(Cl)cc1)C(=O)CNC(=O)Cc1cccc2ccccc12	8	-4	-1	-6	-7	-3	.	.	.
CCc1ccc(N2CSC3=C(C#N)C(c4cccs4)CC(=O)N3C2)cc1 (stereo unspecified)	9	16	-6	11	49*	-2	50*	-2	.
COc1cc(/C=C(/NC(C)=O)C(=O)O)cc(Cl)c1OCc1ccc(Br)cc1	1	4	-4	5	-2	0	.	.	.
Cc1cc(C)c2c(=O)n(CC(=O)Nc3ccc(Cl)cc3)sc2n1	11	-7	1	65*	82*	6	93*	0	10
COc1ccc(OCCC(=O)OCC(=O)Nc2cccc(S(=O)(=O)N3CCCCC3)c2)cc1	3	0	6	1	-4	-1	.	.	.
Cn1c(=O)c2ccccc2n2c(=S)[nH]nc12	-3	-7	-22	2	44*	2	70*	5	.
CCOC(=O)c1c(S(=O)(=O)NCC(=O)NCc2cccc(C)c2)c(C)n(C)c1C	8	0	1	7	-2	-4	.	.	.
COc1ccc(C)cc1S(=O)(=O)NC(C)C(=O)NC1CC1 (stereo unspecified)	-4	-1	-27	6	-7	0	.	.	.
